Source: ChEMBL document CHEMBL1125029, “Chemical and biochemical studies of 2-propynylpyrrolidine derivatives. Restricted-rotation analogues of N-methyl-N-(1-methyl-4-pyrrolidino-2-butynyl)acetamide (BM-5)” (J Med Chem, 1990)

Columns and labels:
[1] = target: T1, Muscarinic acetylcholine receptor M1 (Rattus norvegicus) (UniProt P08482); experiment: Muscarinic 1 receptor agonistic activity as the selectivity ratio of Ki against [3H]-QNB+ Gpp(NH)p to that of [3H]PZ; format: functional
T1 sequence (whole entry): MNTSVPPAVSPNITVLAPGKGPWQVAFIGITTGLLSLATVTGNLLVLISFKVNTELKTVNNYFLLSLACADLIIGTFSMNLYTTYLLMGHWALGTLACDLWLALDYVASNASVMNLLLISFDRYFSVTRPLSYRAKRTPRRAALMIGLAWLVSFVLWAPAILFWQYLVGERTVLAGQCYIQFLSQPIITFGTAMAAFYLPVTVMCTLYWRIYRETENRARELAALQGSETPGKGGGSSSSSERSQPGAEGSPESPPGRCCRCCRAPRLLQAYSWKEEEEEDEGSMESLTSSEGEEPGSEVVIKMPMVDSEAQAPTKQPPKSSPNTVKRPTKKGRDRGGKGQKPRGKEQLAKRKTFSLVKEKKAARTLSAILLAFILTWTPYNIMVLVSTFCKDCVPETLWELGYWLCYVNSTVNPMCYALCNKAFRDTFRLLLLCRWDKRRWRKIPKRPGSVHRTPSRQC

[2] = target: Muscarinic receptor M1 and M2 (Rattus norvegicus) (UniProt P08482+P10980); experiment: The agonist ratio as the ratio of Ki against [3H]QNB to that of [3H]-CD; format: functional
[3] = target: Muscarinic acetylcholine receptor; experiment: Binding activity to muscarinic acetylcholine receptor in rat heart, assayed using [3H]QNB as a radioligand in the presence of Gpp(NH)p.
Summary of the method: (§1)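 Male Wistar rat heart ventricles flushed, minced, Polytron-homogenized in 10 mM Na/K phosphate pH 7.4, spun 48000 g 15 min 4 °C, resuspended, gauze-filtered, diluted 1:750, 0.15-0.2 mg protein/2.0 mL. 10 μM Gpp(NH)p added to homogenate for line 3. Competitor 10^-12 to 10^-3 M. 10 μM atropine nonspecific. Filtration, scintillation counting. Ki from one-site fit.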

[4] = target: T2, Muscarinic acetylcholine receptor M2 (Rattus norvegicus) (UniProt P10980); experiment: Muscarinic 2 receptor agonistic activity was determined as the selectivity ratio of Ki against [3H]QNB+ Gpp(NH)p to that of [3H]QNB; format: functional
T2 sequence (whole entry): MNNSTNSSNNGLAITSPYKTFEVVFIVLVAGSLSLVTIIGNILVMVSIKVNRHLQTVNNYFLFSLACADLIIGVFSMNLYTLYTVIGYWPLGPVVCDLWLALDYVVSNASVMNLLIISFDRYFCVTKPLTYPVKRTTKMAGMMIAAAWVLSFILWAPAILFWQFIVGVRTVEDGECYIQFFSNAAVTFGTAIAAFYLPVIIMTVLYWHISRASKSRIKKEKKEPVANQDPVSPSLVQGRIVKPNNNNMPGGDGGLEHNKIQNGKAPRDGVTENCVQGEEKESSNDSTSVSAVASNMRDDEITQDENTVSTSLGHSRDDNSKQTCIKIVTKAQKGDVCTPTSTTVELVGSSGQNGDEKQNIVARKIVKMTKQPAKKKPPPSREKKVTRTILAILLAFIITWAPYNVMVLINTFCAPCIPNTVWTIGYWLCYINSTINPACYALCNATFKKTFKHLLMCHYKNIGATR

[5] = target: Muscarinic acetylcholine receptor; experiment: Binding activity to the muscarinic acetylcholine receptor in rat cortex, assayed using [3H]PZ as a radioligand.; format: tissue-based
Summary of the method: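 Rat (male Wistar, 200-250 g) cortex homogenized in ice-cold Na/K phosphate buffer pH 7.4, diluted 1:400, ~0.55 mg protein per 2.0 mL. 0.1 nM radioligand (84.1 Ci/mmol), made fresh just before use. Unlabeled competitor at final 10^-12 to 10^-3 M. 10 μM atropine for nonspecific. Filtered, counted by liquid scintillation. One-site competitive fit gives apparent Ki.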

[6] = target: T1, Muscarinic acetylcholine receptor M1 (Rattus norvegicus); experiment: Muscarinic 1 receptor agonistic activity as the selectivity ratio of Ki against [3H]-QNB to that of [3H]PZ; format: functional
[7] = target: Muscarinic acetylcholine receptor; experiment: Binding activity to muscarinic acetylcholine receptor in rat heart, assayed using [3H]-QNB as a radioligand.; summary of the method: as §1
[8] = target: Muscarinic acetylcholine receptor; experiment: Binding activity to the muscarinic acetylcholine receptor in rat cortex, assayed using [3H]CD as a radioligand.; format: tissue-based
Summary of the method: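 Male Wistar rat cerebral cortex homogenate in 10 mM Na/K phosphate pH 7.4, diluted 1:300 (wet wt/v), ~0.75 mg protein per 2.0 mL. 1 nM radioligand (55.5 Ci/mmol), prepared fresh in buffer. Competitor 10^-12 to 10^-3 M. Nonspecific binding with 10 μM atropine. Rapid filtration on PEI-treated filters, scintillation counting. Apparent Ki by one-site competitive nonlinear regression.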

[9] = target: Muscarinic acetylcholine receptor; experiment: Binding activity against Muscarinic acetylcholine receptor in rat cortex, using [3H]QNB as a radioligand.; format: tissue-based
Summary of the method: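 Radioligand 250 pM (30.0 Ci/mmol). Competitor at final 10^-12 to 10^-3 M. 10 μM atropine defines nonspecific binding. Filtration on PEI-soaked GF/B filters, scintillation counting. Apparent Ki from one-site competitive nonlinear fit.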

Ratio [1] | Ratio [2] | Ki [3] | Ratio [4] | Ki [5] | Ratio [6] | Ki [7] | Ki [8] | Ki [9] | SMILES
62 | 1 | 77 µM | 10 | 1.23 µM | 6.2 | 7.62 µM | 4.88 µM | 4.59 µM | O=CN1CCC[C@H]1C#CCN1CCCC1
11 | 1.9 | 22.6 µM | 1.5 | 2.06 µM | 7.5 | 15.5 µM | 2.55 µM | 4.96 µM | CC(=O)N1CCC[C@H]1C#CCN1CCCC1.Cl
